Source: ChEMBL document CHEMBL3085772, “Synthesis, biological evaluation and molecular modeling study of 5-trifluoromethyl-Δ²-pyrazoline and isomeric 5/3-trifluoromethylpyrazole derivatives as anti-inflammatory agents” (2013)

Assays:
Assay type in all cases: functional
Design in all cases: scale not given: the % may be the effect or the level left
Rattus norvegicus [1] = assay: Antiinflammatory activity in Wistar albino rat assessed as reduction in carrageenan-induced paw edema at 50 mg/kg, po administered 30 mins prior to carrageenan challenge measured after 2 hrs by plethysmometer
In short: (§1)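 Rats housed under standard light and temperature with free food and water; food withdrawn 12 h before and during testing; six rats per group, control given tween 80. Oral dosing 30 min before subplantar injection of 0.1 mL 1% w/v carrageenan in normal saline into left hind paw. Paw volume read by plethysmometer at baseline and 1, 2, 3, 4 h; %AI = (Vc−Vt)/Vc×100.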

Rattus norvegicus [2] = assay: Antiinflammatory activity in Wistar albino rat assessed as reduction in carrageenan-induced paw edema at 50 mg/kg, po administered 30 mins prior to carrageenan challenge measured after 3 hrs by plethysmometer; in short: as §1
Rattus norvegicus [3] = assay: Antiinflammatory activity in Wistar albino rat assessed as reduction in carrageenan-induced paw edema at 50 mg/kg, po administered 30 mins prior to carrageenan challenge measured after 4 hrs by plethysmometer; in short: as §1
Rattus norvegicus [4] = assay: Antiinflammatory activity in Wistar albino rat assessed as reduction in carrageenan-induced paw edema at 50 mg/kg, po administered 30 mins prior to carrageenan challenge measured after 1 hr by plethysmometer; in short: as §1
Rattus norvegicus [5] = assay: Antiinflammatory activity in Wistar albino rat assessed as reduction in carrageenan-induced paw edema at 10 mg/kg, po administered 30 mins prior to carrageenan challenge measured after 1 hr by plethysmometer; in short: as §1
Rattus norvegicus [6] = assay: Antiinflammatory activity in Wistar albino rat assessed as reduction in carrageenan-induced paw edema at 10 mg/kg, po administered 30 mins prior to carrageenan challenge measured after 3 hrs by plethysmometer; in short: as §1
Rattus norvegicus [7] = assay: Antiinflammatory activity in Wistar albino rat assessed as reduction in carrageenan-induced paw edema at 10 mg/kg, po administered 30 mins prior to carrageenan challenge measured after 2 hrs by plethysmometer; in short: as §1
Rattus norvegicus [8] = assay: Antiinflammatory activity in Wistar albino rat assessed as reduction in carrageenan-induced paw edema at 10 mg/kg, po administered 30 mins prior to carrageenan challenge measured after 4 hrs by plethysmometer; in short: as §1

Row | Compound | Activity (Rattus norvegicus [1]) | Activity (Rattus norvegicus [2]) | Activity (Rattus norvegicus [3]) | Activity (Rattus norvegicus [4]) | Activity (Rattus norvegicus [5]) | Activity (Rattus norvegicus [6]) | Activity (Rattus norvegicus [7]) | Activity (Rattus norvegicus [8])
1 | Cc1cc(C)nc(-n2nc(C(F)(F)F)cc2C(F)(F)F)n1 | 46% | 57% | 44% | 34% |  |  |  | 
2 | Cc1cc(C)nc(-n2nc(C(F)(F)F)cc2-c2ccccc2)n1 | 43% | 62% | 51% | 33% |  |  |  | 
3 | Cc1cc(C)nc(-n2nc(-c3ccc(Cl)cc3)cc2C(F)(F)F)n1 | 54% | 58% | 53% | 35% |  |  |  | 
4 | Cc1cc(C)nc(-n2nc(-c3ccc(F)cc3)cc2C(F)(F)F)n1 | 38% | 55% | 49% | 26% |  |  |  | 
5 | Cc1cc(C)nc(-n2nc(-c3ccccc3)cc2C(F)(F)F)n1 | 20% | 59% | 56% | 4.3% |  |  |  | 
6 | Cc1cc(C)nc(-n2nc(-c3cccs3)cc2C(F)(F)F)n1 | 18% | 47% | 37% | 8.6% |  |  |  | 
7 | COc1ccc(-c2cc(C(F)(F)F)nn2-c2nc(C)cc(C)n2)cc1 | 59% | 72% | 61% | 56% |  |  |  | 
8 | Cc1cc(C)nc(N2N=C(C(F)(F)F)C[C@@]2(O)C(F)(F)F)n1 | 44% | 49% | 23% | 42% |  |  |  | 
9 | Cc1cc(C)nc(N2N=C(c3ccccc3)C[C@@]2(O)C(F)(F)F)n1 | 47% | 50% | 45% | 44% |  |  |  | 
10 | Cc1ccc(C2=NN(c3nc(C)cc(C)n3)[C@](O)(C(F)(F)F)C2)cc1 | 35% | 54% | 50% | 32% |  |  |  | 
11 | Cc1cc(C)nc(N2N=C(c3ccc(F)cc3)C[C@@]2(O)C(F)(F)F)n1 | 51% | 54% | 38% | 49% |  |  |  | 
12 | Cc1cc(C)nc(N2N=C(c3ccc(Cl)cc3)C[C@@]2(O)C(F)(F)F)n1 | 50% | 59% | 45% | 5.7% |  |  |  | 
13 | Cc1ccc(-c2cc(C(F)(F)F)nn2-c2nc(C)cc(C)n2)cc1 | 55% | 69% | 53% | 48% |  |  |  | 
14 | Cc1cc(C)nc(-n2nc(C(F)(F)F)cc2-c2ccc(F)cc2)n1 | 59% | 67% | 58% | 29% |  |  |  | 
15 | Cc1cc(C)nc(-n2nc(C(F)(F)F)cc2-c2ccc(Cl)cc2)n1 | 64% | 76% | 63% | 55% |  |  |  | 
16 | COc1ccc2c(c1)c(CC(=O)O)c(C)n2C(=O)c1ccc(Cl)cc1 [INDOMETHACIN] |  |  |  |  | 69% | 78% | 75% | 74%
